# According to ChEMBL document CHEMBL4689842, “EUbOPEN Chemogenomics Library wave 1” (2021):
# Values joined by “and” are separate entries in the source; they are usually repeats but may differ in a detail not shown here. Identical values can stand only once.
# Test system: Fibroblast
# Experiment: Multiplex assay against human fibroblast
# Assay type: toxicity, cell-based
# Procedure, shortened: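 Hoechst33342, BioTracker Green Microtubule Cytoskeleton Dye, MitoTracker Red and Annexin V Alexa Fluor 680 were added to live cells at seeding, and imaging on a CQ1 microscope at 37°C and 5% CO2 followed compound addition. Gating by CellPathfinder machine learning separated cells into Hoechst high-intensity objects or normal cells, then normal cells into healthy, pyknosed or fragmented nuclei, then pyknosed cells into mitotic or apoptotic. Per cents of healthy-nucleus cells are reported for the tubulin, mitochondrial-mass and membrane-permeability phenotypes.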
# [1] = 12 h, 1 µM, compound concentration 1 uM, replicate 1
# [2] = 12 h, 1 µM, compound concentration 1 uM, replicate 2
# [3] = 12 h, 10 µM, compound concentration 10 uM, replicate 1
# [4] = 12 h, 10 µM, compound concentration 10 uM, replicate 2
# [5] = 24 h, 1 µM, compound concentration 1 uM, replicate 1
# [6] = 24 h, 1 µM, compound concentration 1 uM, replicate 2
# [7] = 24 h, 10 µM, compound concentration 10 uM, replicate 1
# [8] = 24 h, 10 µM, compound concentration 10 uM, replicate 2
# [9] = 48 h, 1 µM, compound concentration 1 uM, replicate 1
# [10] = 48 h, 1 µM, compound concentration 1 uM, replicate 2
# [11] = 48 h, 10 µM, compound concentration 10 uM, replicate 1
# [12] = 48 h, 10 µM, compound concentration 10 uM, replicate 2
compound,measurement,setting,value
c1cn2cc(-c3ccc4cn[nH]c4c3)nc(Nc3ccc(N4CCOCC4)cc3)c2n1 [ENTOSPLETINIB],Population Apoptotic (%),[1],60%
same,Population Fragmented Nuclei (%),[1],23%
same,Population Healthy Nuclei (%),[1],36%
same,Population Hoechst High Intensity Objects (%),[1],14%
same,Population Membrane Permeable-Phenotype (%),[1],20%
same,Population Mitochondria Different-Phenotype (%),[1],12%
same,Population Mitotic Cells (%),[1],39%
same,Population Normal (%),[1],85%
same,Population Pyknosed Nuclei (%),[1],40%
same,Population Tubulin-Different-Phenotype (%),[1],52%
same,Total Cell Count,[1],81
same,Population Apoptotic (%),[2],40%
same,Population Fragmented Nuclei (%),[2],16%
same,Population Healthy Nuclei (%),[2],73%
same,Population Hoechst High Intensity Objects (%),[2],5%
same,Population Membrane Permeable-Phenotype (%),[2],10%
same,Population Mitochondria Different-Phenotype (%),[2],23%
same,Population Mitotic Cells (%),[2],60%
same,Population Normal (%),[2],94%
same,Population Pyknosed Nuclei (%),[2],9%
same,Population Tubulin-Different-Phenotype (%),[2],25%
same,Total Cell Count,[2],59
same,Population Apoptotic (%),[3],51%
same,Population Fragmented Nuclei (%),[3],24%
same,Population Healthy Nuclei (%),[3],3%
same,Population Hoechst High Intensity Objects (%),[3],41%
same,Population Membrane Permeable-Phenotype (%),[3],14%
same,Population Mitochondria Different-Phenotype (%),[3],4%
same,Population Mitotic Cells (%),[3],48%
same,Population Normal (%),[3],58%
same,Population Pyknosed Nuclei (%),[3],72%
same,Population Tubulin-Different-Phenotype (%),[3],23%
same,Total Cell Count,[3],1163
same,Population Apoptotic (%),[4],92%
same,Population Fragmented Nuclei (%),[4],30%
same,Population Healthy Nuclei (%),[4],2%
same,Population Hoechst High Intensity Objects (%),[4],25%
same,Population Membrane Permeable-Phenotype (%),[4],21%
same,Population Mitochondria Different-Phenotype (%),[4],82%
same,Population Mitotic Cells (%),[4],7%
same,Population Normal (%),[4],74%
same,Population Pyknosed Nuclei (%),[4],67%
same,Population Tubulin-Different-Phenotype (%),[4],78%
same,Total Cell Count,[4],56
same,Population Apoptotic (%),[5],60%
same,Population Fragmented Nuclei (%),[5],25%
same,Population Healthy Nuclei (%),[5],57%
same,Population Hoechst High Intensity Objects (%),[5],11%
same,Population Membrane Permeable-Phenotype (%),[5],23%
same,Population Mitochondria Different-Phenotype (%),[5],7%
same,Population Mitotic Cells (%),[5],40%
same,Population Normal (%),[5],88%
same,Population Pyknosed Nuclei (%),[5],16%
same,Population Tubulin-Different-Phenotype (%),[5],51%
same,Total Cell Count,[5],102
same,Population Apoptotic (%),[6],14%
same,Population Fragmented Nuclei (%),[6],14%
same,Population Healthy Nuclei (%),[6],74%
same,Population Hoechst High Intensity Objects (%),[6],4%
same,Population Membrane Permeable-Phenotype (%),[6],17%
same,Population Mitochondria Different-Phenotype (%),[6],15%
same,Population Mitotic Cells (%),[6],85%
same,Population Normal (%),[6],95%
same,Population Pyknosed Nuclei (%),[6],11%
same,Population Tubulin-Different-Phenotype (%),[6],21%
same,Total Cell Count,[6],78
same,Population Apoptotic (%),[7],48%
same,Population Fragmented Nuclei (%),[7],22%
same,Population Healthy Nuclei (%),[7],3%
same,Population Hoechst High Intensity Objects (%),[7],44%
same,Population Membrane Permeable-Phenotype (%),[7],23%
same,Population Mitochondria Different-Phenotype (%),[7],4%
same,Population Mitotic Cells (%),[7],51%
same,Population Normal (%),[7],55%
same,Population Pyknosed Nuclei (%),[7],74%
same,Population Tubulin-Different-Phenotype (%),[7],47%
same,Total Cell Count,[7],1126
same,Population Apoptotic (%),[8],89%
same,Population Fragmented Nuclei (%),[8],33%
same,Population Healthy Nuclei (%),[8],2%
same,Population Hoechst High Intensity Objects (%),[8],26%
same,Population Membrane Permeable-Phenotype (%),[8],8%
same,Population Mitochondria Different-Phenotype (%),[8],36%
same,Population Mitotic Cells (%),[8],10%
same,Population Normal (%),[8],73%
same,Population Pyknosed Nuclei (%),[8],64%
same,Population Tubulin-Different-Phenotype (%),[8],20%
same,Total Cell Count,[8],65
same,Population Apoptotic (%),[9],75%
same,Population Fragmented Nuclei (%),[9],29%
same,Population Healthy Nuclei (%),[9],65%
same,Population Hoechst High Intensity Objects (%),[9],15%
same,Population Membrane Permeable-Phenotype (%),[9],18%
same,Population Mitochondria Different-Phenotype (%),[9],6%
same,Population Mitotic Cells (%),[9],25%
same,Population Normal (%),[9],84%
same,Population Pyknosed Nuclei (%),[9],4%
same,Population Tubulin-Different-Phenotype (%),[9],39%
same,Total Cell Count,[9],104
same,Population Apoptotic (%),[10],33%
same,Population Fragmented Nuclei (%),[10],28%
same,Population Healthy Nuclei (%),[10],68%
same,Population Hoechst High Intensity Objects (%),[10],11%
same,Population Membrane Permeable-Phenotype (%),[10],9%
same,Population Mitochondria Different-Phenotype (%),[10],1%
same,Population Mitotic Cells (%),[10],66%
same,Population Normal (%),[10],88%
same,Population Pyknosed Nuclei (%),[10],2%
same,Population Tubulin-Different-Phenotype (%),[10],50%
same,Total Cell Count,[10],116
same,Population Apoptotic (%),[11],43%
same,Population Fragmented Nuclei (%),[11],14%
same,Population Healthy Nuclei (%),[11],4%
same,Population Hoechst High Intensity Objects (%),[11],47%
same,Population Membrane Permeable-Phenotype (%),[11],14%
same,Population Mitochondria Different-Phenotype (%),[11],0%
same,Population Mitotic Cells (%),[11],56%
same,Population Normal (%),[11],52%
same,Population Pyknosed Nuclei (%),[11],80%
same,Population Tubulin-Different-Phenotype (%),[11],17%
same,Total Cell Count,[11],1093
same,Population Apoptotic (%),[12],82%
same,Population Fragmented Nuclei (%),[12],24%
same,Population Healthy Nuclei (%),[12],6%
same,Population Hoechst High Intensity Objects (%),[12],64%
same,Population Membrane Permeable-Phenotype (%),[12],12%
same,Population Mitochondria Different-Phenotype (%),[12],12%
same,Population Mitotic Cells (%),[12],17%
same,Population Normal (%),[12],35%
same,Population Pyknosed Nuclei (%),[12],69%
same,Population Tubulin-Different-Phenotype (%),[12],46%
same,Total Cell Count,[12],1794
Cn1cc(C2=C(c3cn(C4CCN(Cc5ccccn5)CC4)c4ccccc34)C(=O)NC2=O)c2ccccc21 [ENZASTAURIN],Population Apoptotic (%),[1],79% and 42%
same,Population Fragmented Nuclei (%),[1],34% and 40%
same,Population Healthy Nuclei (%),[1],49% and 35%
same,Population Membrane Permeable-Phenotype (%),[1],8% and 7%
same,Population Mitotic Cells (%),[1],20% and 57%
same,Population Normal (%),[1],84% and 33%
same,Population Pyknosed Nuclei (%),[1],15% and 23%
same,Total Cell Count,[1],220 and 479
same,Population Apoptotic (%),[2],66% and 55%
same,Population Fragmented Nuclei (%),[2],70% and 45%
same,Population Healthy Nuclei (%),[2],19% and 34%
same,Population Hoechst High Intensity Objects (%),[2],30% and 51%
same,Population Membrane Permeable-Phenotype (%),[2],16% and 0%
same,Population Mitochondria Different-Phenotype (%),[2],25% and 60%
same,Population Mitotic Cells (%),[2],33% and 44%
same,Population Normal (%),[2],69% and 48%
same,Population Pyknosed Nuclei (%),[2],9% and 20%
same,Total Cell Count,[2],88 and 91
same,Population Apoptotic (%),[5],64% and 73%
same,Population Fragmented Nuclei (%),[5],47% and 27%
same,Population Healthy Nuclei (%),[5],23% and 58%
same,Population Membrane Permeable-Phenotype (%),[5],6% and 3%
same,Population Mitotic Cells (%),[5],35% and 26%
same,Population Normal (%),[5],28% and 83%
same,Population Pyknosed Nuclei (%),[5],28% and 13%
same,Total Cell Count,[5],427 and 225
same,Population Apoptotic (%),[6],33% and 90%
same,Population Fragmented Nuclei (%),[6],67% and 50%
same,Population Healthy Nuclei (%),[6],26% and 19%
same,Population Hoechst High Intensity Objects (%),[6],34% and 50%
same,Population Membrane Permeable-Phenotype (%),[6],7% and 14%
same,Population Normal (%),[6],65% and 49%
same,Total Cell Count,[6],75 and 73
